Measured values: ChEMBL document CHEMBL1124388, “Cardiotonic agents. 1-Methyl-7-(4-pyridyl)-5,6,7,8-tetrahydro-3 (2H)-isoquinolinones and related compounds. Synthesis and activity” (J Med Chem, 1989)
The source made the active and inactive calls. The rule behind the calls is not given here.

Species: Canis familiaris
Assay: Positive inotropic effects in the propranolol induced heart failure model in the dog.
Format: functional, Canis lupus familiaris
Settings: not given
In short: (§1)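 Pentobarbital-anesthetized (30 mg/kg iv) mongrel dogs, 8–12 kg, either sex. Heart failure induced by propranolol, 4 mg/kg iv bolus then 0.1 mg/kg/min infusion. About 20 min later, compound given cumulatively into the femoral vein, one dose-response curve per animal. LV dp/dt max read by electronic differentiator. ED100 is the dose restoring pre-propranolol LV dp/dt max, taken from log dose-response. Highest dose tested 10 mg/kg. Three experiments unless stated.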

Compound | ED100 [mg/kg]
CCc1nc(O)c(C(C)=O)c2c1CC(c1ccncc1)CC2 (centres undefined) | 0.3
Cc1nc(O)c(C#N)c2c1C(C)CCC2 (centres undefined) | 3
Cc1nc(O)c(C#N)c2c1CCC(C)C2 (centres undefined) | 1
COc1ccc(C2CCc3c(C#N)c(O)nc(C)c3C2)cc1 (centres undefined) | 0.3
Cc1nc(O)c(N)c2c1CC(c1ccncc1)CC2 (centres undefined) | 0.2
Cc1nc(O)c(C#N)c2c1CCCC2 | 3
CCC(=O)c1c(O)nc(C)c2c1CCC(c1ccncc1)C2 (centres undefined) | 4
CCCc1c(O)nc(C)c2c1CCC(c1ccncc1)C2 (centres undefined) | 0.3
Cc1nc(O)c([N+](=O)[O-])c2c1CC(c1ccncc1)CC2 (centres undefined) | 0.1
Cc1nc(O)c(C#N)c2c1CC(c1ccccn1)CC2 (centres undefined) | 0.3
Cc1nc(O)c(C#N)c2c1CCCC2C (centres undefined) | 2
Cc1nc(O)c(C#N)c2c1CC(c1ccncc1)CC2 (centres undefined) | 0.1
CCC1CCc2c(C#N)c(O)nc(C)c2C1 (centres undefined) | 1
Cc1nc(O)cc2c1CC(c1ccncc1)CC2 (centres undefined) | 0.3
COC1CCc2c(C#N)c(O)nc(C)c2C1 (centres undefined) | 1
Cc1[nH]c(=O)c(C#N)cc1-c1ccncc1 [MILRINONE] | 0.1
Cc1nc(O)c(C#N)c2c1CC(c1cccnc1)CC2 (centres undefined) | 0.1
Cc1nc(O)c(C#N)c2c1CC(C)CC2 (centres undefined) | 0.3
Cc1nc(O)c(C)c2c1CC(c1ccncc1)CC2 (centres undefined) | 2
CCc1c(O)nc(C)c2c1CCC(c1ccncc1)C2 (centres undefined) | 0.02
Cc1nc(O)c(C#N)c2c1CC(c1ccccc1)CC2 (centres undefined) | 0.1
CC(=O)c1c(O)nc(C)c2c1CCC(c1ccncc1)C2 (centres undefined) | 0.1

The molecules below were run on Canis familiaris (assay: Positive inotropic effects in the propranolol induced heart failure model in the dog; Inactive at 10 mg/kg.). Settings: Canis lupus familiaris.
Format: functional, organism-based
Parameters: dose 10 mg/kg
In short: as §1

Compound | ED100
Cc1nc(O)c(C#N)c2c1CCC(c1ccncc1)C2 (centres undefined) | inactive
CCCC(=O)c1c(O)nc(C)c2c1CCC(c1ccncc1)C2 (centres undefined) | inactive
N#Cc1c(O)ncc2c1CCCC2 | inactive
Cc1nc(O)c(C(N)=O)c2c1CC(c1ccncc1)CC2 (centres undefined) | inactive
Cc1c(C#N)c(O)nc2c1CC(c1ccncc1)CC2 (centres undefined) | inactive
Cc1c2c(c(C#N)c(=O)n1C)CCC(C)C2 (centres undefined) | inactive
CC(=O)c1c(O)nc2c(c1C)CC(c1ccncc1)CC2 (centres undefined) | inactive
Cc1nc(O)c(C#N)c2c1CC(c1ccc(CN(C)C)cc1)CC2 (centres undefined) | inactive
CCCc1nc(O)c(C#N)c2c1CCCC2 | inactive
COC1CCc2nc(O)c(C#N)c(C)c2C1 (centres undefined) | inactive
Cc1nc(O)c(C#N)c2c1CC(c1ccc(N(C)C)cc1)CC2 (centres undefined) | inactive
Cc1nc(O)c(C(=O)c2ccccc2)c2c1CC(c1ccncc1)CC2 (centres undefined) | inactive
CCCCOC1CCc2c(C#N)c(O)nc(C)c2C1 (centres undefined) | inactive
COCc1ccc(C2CCc3c(C#N)c(O)nc(C)c3C2)cc1 (centres undefined) | inactive
Cc1c(C#N)c(O)nc2c1CC(C)CC2 (centres undefined) | inactive
Cc1c(C#N)c(O)nc2c1CCCC2 | inactive
CCCCc1nc(O)c(C(C)=O)c2c1CC(c1ccncc1)CC2 (centres undefined) | inactive
Cc1nc(O)c(C#N)c2c1CC(C(C)(C)C)CC2 (centres undefined) | inactive
Cc1nc(O)c(C=O)c2c1CC(c1ccncc1)CC2 (centres undefined) | inactive

Species: Canis lupus familiaris
Assay: Relative inhibition of canine PDE1 and PDE 3
Settings: not given

Ratio | Compound
273 | CC(=O)c1c(O)nc(C)c2c1CCC(c1ccncc1)C2 (centres undefined)

These molecules were tested against Phosphodiesterase 1 (Canis familiaris) (assay: Inhibition of canine Phosphodiesterase 1(PDE 1)). Settings: not given.

IC50 [µM] | Compound
409 | CC(=O)c1c(O)nc(C)c2c1CCC(c1ccncc1)C2 (centres undefined)

What follows are molecules tested against Phosphodiesterase 3 (Canis familiaris) (assay: Inhibition of canine Phosphodiesterase III (PDE 3)). Settings: not given.

IC50 [µM] | Compound
1.5 | CC(=O)c1c(O)nc(C)c2c1CCC(c1ccncc1)C2 (centres undefined)
